According to PMC8167812 (Cell reports, 2021):

Assays:
Clr4-SET = Clr4-SET (Schizosaccharomyces pombe, UniProt O60016); assay: Thermal shift assay, Clr4-SET; type: binding, fission yeast (S. pombe); conditions: without peptide, SYPRO orange, Figure S3C
How it was run: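 Clr4 SET domain (residues 190–490) was expressed in Rosetta E. coli and purified on Talon resin. Protein at 3 μM was mixed with 150 μM SAM in 50 mM Tris pH 8.0, 1 mM EDTA and 0.5 mM DTT, held 10 min at room temperature then 10 min on ice. SYPRO orange was added and the sample ramped 25–99 °C in 1 °C steps over 75 min. Curves were min–max normalised; samples were run in duplicate.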

TetR-Clr4 at tetO = assay: ChIP analysis of TetR-Clr4 release from tetO after tetracycline addition; type: cell-based, fission yeast (S. pombe); conditions: tetracycline 10 μM

Sequence of Clr4-SET (O60016 190-490): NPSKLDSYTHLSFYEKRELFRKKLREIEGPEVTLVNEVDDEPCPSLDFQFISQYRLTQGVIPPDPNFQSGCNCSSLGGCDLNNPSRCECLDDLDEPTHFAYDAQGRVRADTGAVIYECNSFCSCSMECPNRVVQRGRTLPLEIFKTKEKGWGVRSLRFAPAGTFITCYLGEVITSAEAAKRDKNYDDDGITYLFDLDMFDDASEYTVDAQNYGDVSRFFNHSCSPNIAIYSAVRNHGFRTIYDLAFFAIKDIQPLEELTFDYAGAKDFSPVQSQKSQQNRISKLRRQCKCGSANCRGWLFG

C[S+](CC[C@H](N)C(=O)[O-])C[C@H]1O[C@@H](n2cnc3c(N)ncnc32)[C@H](O)[C@@H]1O (stereo partly drawn) [SAM, S-adenosyl-methionine]
thermal stability of Clr4 on addition of SAM alone (Clr4-SET): greater thermal stability of Clr4

CN(C)[C@@H]1C(O)=C(C(N)=O)C(=O)[C@@]2(O)C(O)=C3C(=O)c4c(O)cccc4[C@@](C)(O)[C@H]3C[C@@H]12 [tetracycline]
release of TetR-Clr4 from tetO (TetR-Clr4 at tetO; hht3-K9M cells, samples at 5, 10, and 20 minutes): a delay in the release of TetR-Clr4 | time in which most TetR-Clr4 is released from tetO (TetR-Clr4 at tetO; 30°C, ChIP-qPCR normalized to act1+): ≤ 5 min
